# Compounds with a hit are over-represented: about 3.5% of the library has one in this group of screens.
# MrgX1 ag: agonists of human MrgX1 receptor, primary screen, HEK293 cells, Fluo-4 calcium flux; Fluo-4 calcium fluorescence, agonist mode; hits give high values; 310,000 compounds, 0.44% hits; Mas-related G-protein coupled receptor member X1 (Homo sapiens), Q96LB2; B-score at 10 µM;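 active = calcium response B-score plate-corrected fluorescence ratio at least 3 library SD, with starting fluorescence B-score inside 5 SD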
# Target sequence (Q96LB2 whole entry, looked up): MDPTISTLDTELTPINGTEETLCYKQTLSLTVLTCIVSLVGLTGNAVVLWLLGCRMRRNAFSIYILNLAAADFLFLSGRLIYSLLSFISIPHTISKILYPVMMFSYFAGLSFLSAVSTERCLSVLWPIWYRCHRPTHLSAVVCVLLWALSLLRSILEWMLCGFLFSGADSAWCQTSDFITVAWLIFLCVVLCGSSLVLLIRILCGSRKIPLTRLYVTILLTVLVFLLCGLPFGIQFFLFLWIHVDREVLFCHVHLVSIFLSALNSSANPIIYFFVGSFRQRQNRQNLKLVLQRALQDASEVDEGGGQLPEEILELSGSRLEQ
#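 Assay system: stable human MrgX1 HEK293 cell line. Quantity: 15,000 cells per well. Schedule: cells plated overnight, dye loaded 0.5 h 37 °C, 0.5 h room temperature. Detection: Fluo-4 NW calcium-flux fluorescence, kinetic read. Read-out basis: peak-minus-minimum fluorescence over baseline, converted to B scores. Control set: positive and negative control wells on each plate.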
# MrgX1 PAM: positive allosteric modulators of MrgX1, primary screen, HEK293 cells, Fluo-4 calcium flux; B-score at 10 µM; AID 588675, 2011; Mas-related G-protein coupled receptor member X1 (Homo sapiens), Q96LB2; FDSS; hits give high values; 310,000 compounds, 0.63% hits;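 active = plate-corrected calcium response at least 3 library SD above typical, normal starting fluorescence, not activating the receptor alone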;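 also: compound read alongside a low EC10 to EC30 dose of BAM8-22 agonist; peak minus trough fluorescence over baseline measured at the second addition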
# RGS4 act: RGS4 potentiators or activators, primary screen, cell-based, HEK293 M3R inducible RGS4, calcium flux | carbachol calcium flux Fluo4; hits give low values | 310,000 compounds, 0.92% hits | B-score at 10 µM | AID 463111, 2010;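 active = B-score of the integrated calcium signal more than 4 SD below the library mean, with starting fluorescence not abnormally high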;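 also: negative B-score means reduced calcium response which marks RGS4 activation or potentiation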
#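 Reagent: ECmax carbachol challenge; Test system: M3R-expressing HEK293 line, RGS4 induced by doxycycline; Schedule: overnight RGS4 induction, 30 min dye load 37 °C, 20 min compound RT; Detection: calcium dye Fluo4 fluorescence; Read-out: Agonist-evoked peak-minus-minimum fluorescence over baseline, integrated ratio, B score.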
# MrgX1 antag: antagonists of human MrgX1 receptor, primary screen, HEK293 cells, Fluo-4 calcium flux | Mas-related G-protein coupled receptor member X1 (Homo sapiens), Q96LB2 | BAM8-22 antagonism; hits give low values | B-score at 10 µM | 310,000 compounds, 1.3% hits | AID 588676, 2011;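 active = calcium-response B-score plate-corrected more than 3 library SD below zero, starting fluorescence within 5 deviations, no agonist response on first addition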;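 also: peak minus trough fluorescence over baseline after final BAM8-22 challenge near maximal dose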
# RGS4 block: RGS4 inhibitors, primary screen, cell-based, HEK293 M3R inducible RGS4, calcium flux; Fluo-4 calcium flux; hits give high values; triggered by carbachol at its EC20; 310,000 compounds, 0.45% hits; Regulator of G-protein signaling 4 (Homo sapiens), P49798; B-score at 10 µM; AID 463165, 2010;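 active = B-score, a plate-corrected calcium signal, over three deviations above library mean, with baseline fluorescence within five deviations of library mean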;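 also: RGS4 expression induced by doxycycline in cells with stable M3 receptor; B-score is computed from the integrated fluorescence ratio over baseline after carbachol; higher B-score means a larger calcium signal and so more RGS4 inhibition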
# Target sequence (P49798 whole entry, looked up): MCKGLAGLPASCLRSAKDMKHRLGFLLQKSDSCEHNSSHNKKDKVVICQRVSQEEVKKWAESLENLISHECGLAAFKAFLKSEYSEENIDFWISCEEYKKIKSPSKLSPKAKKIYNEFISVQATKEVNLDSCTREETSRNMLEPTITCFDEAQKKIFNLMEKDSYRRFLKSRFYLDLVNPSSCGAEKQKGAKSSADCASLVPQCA
# MrgX1 antag conf: MrgX1 receptor antagonists, duplicate retest, confirmation, HEK293 cells, Fluo-4 calcium flux; shares compounds with MrgX1 antag; BAM8-22 calcium flux; hits give low values; remaining BAM8-22 calcium response % of control (hits give low values), % at 10 µM; 2,300 compounds, 19% hits;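 active = remaining agonist calcium response no higher than 100% minus 3 SD of agonist-only control wells, with starting fluorescence near control levels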;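 also: agonist BAM8-22 given at a near maximal EC90 to ECmax level; peak minus minimum fluorescence divided by baseline after agonist addition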
# HEK293 Ca flux: nonspecific calcium signal in parental HEK293, confirmation, counter-screen for MrgX1 antagonist project, parental HEK293 cells, Fluo-4 calcium flux | shares compounds with MrgX1 antag | Fluo-4 calcium fluorescence, FDSS | fluorescence ratio F(max-min)/F0 at 10 µM | 4,000 compounds, 2% hits;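 active = duplicate-averaged calcium fluorescence ratio at least three times the standard deviation of buffer wells, a nonspecific response in parental cells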
# HEK293 Ca counter: calcium response in parental HEK293 cells, primary screen, counter-screen for MrgX1 allosteric activator project, cell-based, Fluo-4 calcium flux, duplicate. shares compounds with MrgX1 antag. Fluo-4 fluorescence ratio; hits give high values. fluorescence ratio F(max-min)/F0 at 10 µM. 4,000 compounds, 0.4% hits. AID 624114, 2012;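 active = calcium fluorescence ratio, averaged over duplicates, at least 3 SD of the buffer-well ratio, meaning a nonspecific response in receptor-free cells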;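 also: untransfected parental HEK293 lacking MrgX1 used as counterscreen for MrgX1 allosteric activators; fluorescence change taken during the second addition on a kinetic imager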
# HEK293 Ca cntr2: calcium response in parental HEK293 cells, primary screen, counter-screen for MrgX1 agonist project, cell-based, Fluo-4 calcium flux, duplicate, agonist mode; shares compounds with MrgX1 antag; Fluo-4 calcium fluorescence (FDSS); hits give high values; fluorescence ratio F(max-min)/F0 at 10 µM; 4,000 compounds, 8.7% hits; AID 624115, 2012;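 active = calcium fluorescence ratio at least three times the spread of buffer wells, meaning a non-specific response in parental cells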
# Numbers without * were called inactive; i = inactive; x = no result given.
SMILES,MrgX1 ag,MrgX1 PAM,RGS4 act,MrgX1 antag,RGS4 block,MrgX1 antag conf,HEK293 Ca flux,HEK293 Ca counter,HEK293 Ca cntr2
Cc1nc(N)sc1C(=O)OCC(C)C,i,i,i,-8.7*,i,i,i,i,i
CCOc1ccc(N(CC(=O)NC2CCCCC2)S(=O)(=O)c2c(C)noc2C)cc1,i,i,i,i,i,x,x,x,x
O=C(Nc1ccc2c(c1)OC1(CCCC1)O2)C1CC1,i,i,i,-5.9*,i,i,i,i,i
COc1ccc(-c2csc(/C(C#N)=C\c3ccc(O)c([N+](=O)[O-])c3)n2)cc1OC,i,i,i,-11*,i,41%*,i,i,i
O=C(CSc1ccc([N+](=O)[O-])cn1)Nc1ccccc1N1CCOCC1,i,i,i,i,i,x,x,x,x
CCCCn1c(SCC(=O)N(C)C2CCS(=O)(=O)C2)nc2cc(S(N)(=O)=O)ccc21 (centres undefined),i,i,i,i,i,x,x,x,x
O=C(NC(=S)NCCc1ccccc1)C1CCCCC1,i,i,i,i,i,x,x,x,x
O=C(c1cc2ccccc2o1)N1CCN(c2cccc(Cl)c2)CC1,i,i,i,i,i,x,x,x,x
O=C(C1CCCCC1)N1CCN(c2ccnc3cc(Cl)ccc23)CC1,i,i,i,-12*,i,i,i,i,i
Cc1ccccc1NC(=O)C1c2ccccc2Oc2ccccc21,i,i,i,i,i,x,x,x,x
CC1CCN(C(=O)c2cc(F)c(F)cc2Cl)CC1,i,i,i,-5.2*,i,i,i,i,i
CCc1nc2ccc(C(=O)NCc3ccccc3)cc2nc1CC,i,i,i,-8.3*,i,i,i,i,i
N#CC1=C(Nc2ccccc2)SC=C(c2ccc(F)cc2)N=C1N1CCOCC1,i,i,i,i,i,x,x,x,x
COc1ccc(/C=N/n2c(N)nc3ccccc32)cc1OC,i,i,x,-8.6*,x,i,i,i,i
Cc1ccc(C2C3=C(CCCC3=O)N=C3c4ccccc4C(=O)C32)cc1 (centres undefined),i,i,i,-16*,i,i,i,i,i
CCCSc1nnc(NC(=O)Nc2ccc(F)cc2)s1,i,i,i,-5.6*,i,71%*,i,i,i
CS(=O)(=O)N(CC(=O)NCCSCc1ccco1)c1ccc(Cl)cc1,i,i,i,i,i,x,x,x,x
CC(=O)NCCc1nc2cc(NC(=O)COc3ccc(C)cc3)ccc2n1C,i,i,i,-6.7*,i,i,i,i,i
Cc1cc(NC(=O)COC(=O)c2cc([N+](=O)[O-])ccc2N2CCOCC2)ccc1Br,i,i,i,i,i,x,x,x,x

# Screening results as filed in PubChem.
